# ChEMBL document CHEMBL1149311, “Synthesis and antitumor activity of methyltriazene prodrugs simultaneously releasing DNA-methylating agents and the antiresistance drug O(6)-benzylguanine” (J Med Chem, 2004)
# What was measured:
# A549 = assay: Antitumor activity against human A549 cells; type: functional; settings: for CC50: read-out: Log LC50 (the source's name) (converted); for TGI: read-out: Log TGI (converted)
# Summary of the method: (§1)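 Tested in the NCI in vitro disease-oriented human tumor cell screen. The endpoints are IC50 (molar concentration giving 50% growth inhibition), TGI (total growth inhibition) and LC50 (50% net cell death). The maximal concentration tested was 100 μM. Subpanel values are means of several individual cell lines.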
# HOP-62 = assay: Antitumor activity against human HOP62 cells; type: functional; settings: for TGI: read-out: Log TGI (converted); summary of the method: as §1
# HCT-116 = assay: Antitumor activity against human HCT116 cells; type: functional; settings: for CC50: read-out: Log LC50 (the source's name) (converted); for TGI: read-out: Log TGI (converted); summary of the method: as §1
# SW-620 = assay: Antitumor activity against human SW620 cells; type: functional; settings: for CC50: read-out: Log LC50 (the source's name) (converted); for TGI: read-out: Log TGI (converted)
# Summary of the method: (§2)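 NCI in vitro disease-oriented tumour cell line screen. Read-outs are IC50 (molar concentration giving 50% growth inhibition), TGI (molar concentration giving total inhibition of net growth) and LC50 (molar concentration giving 50% net cell death). The maximal concentration tested was 100 μM.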
# SF-295 = assay: Antitumor activity against human SF295 cells; type: functional; settings: for CC50: read-out: Log LC50 (the source's name) (converted); for TGI: read-out: Log TGI (converted); summary of the method: as §1
# M14 = assay: Antitumor activity against human M14 cells; type: functional; settings: for CC50: read-out: Log LC50 (the source's name) (converted); for TGI: read-out: Log TGI (converted); summary of the method: as §1
# IGROV-1 = assay: Antitumor activity against human IGROV1 cells; type: functional; settings: for CC50: read-out: Log LC50 (the source's name) (converted); for TGI: read-out: Log TGI (converted); summary of the method: as §1
# OVCAR-4 = assay: Antitumor activity against human OVCAR4 cells; type: functional; settings: for CC50: read-out: Log LC50 (the source's name) (converted); for TGI: read-out: Log TGI (converted); summary of the method: as §1
# UO-31 = assay: Antitumor activity against human UO31 cells; type: functional; settings: for CC50: read-out: Log LC50 (the source's name) (converted); for TGI: read-out: Log TGI (converted); summary of the method: as §2
# PC-3 = assay: Antitumor activity against human PC3 cells; type: functional; settings: for CC50: read-out: Log LC50 (the source's name) (converted); for TGI: read-out: Log TGI (converted); summary of the method: as §1
# Hs-578T = assay: Antitumor activity against human HS578T cells; type: functional; settings: for GI50 / CC50 / TGI: Homo sapiens, Hs-578T; for CC50: read-out: Log LC50 (the source's name) (converted); for TGI: read-out: Log TGI (converted); summary of the method: as §1
# BT-549 = assay: Antitumor activity against human BT549 cells; type: functional; settings: for CC50: read-out: Log LC50 (the source's name) (converted); for TGI: read-out: Log TGI (converted); summary of the method: as §1
# CCRF-CEM = assay: Antitumor activity against human CCRF-CEM cells; type: functional
# Summary of the method: (§3)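 Tested in the NCI in vitro disease-oriented tumor cell screen, up to a top concentration of 100 µM. Read-outs: IC50 is the molar concentration giving 50% growth inhibition, TGI the concentration giving total growth inhibition, and LC50 the concentration giving 50% net cell death.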
# MOLT-4 = assay: Antitumor activity against human MOLT4 cells; type: functional; summary of the method: as §3
# NCI-H226 = assay: Antitumor activity against human NCI-H226 cells; type: functional; summary of the method: as §3
# NCI-H522 = assay: Antitumor activity against human NCI-H522 cells; type: functional; summary of the method: as §3
# HCC 2998 = assay: Antitumor activity against human HCC2998 cells; type: functional; summary of the method: as §3
# HT-29 = assay: Antitumor activity against human HT29 cells; type: functional; summary of the method: as §3
# ACHN = assay: Antitumor activity against human ACHN cells; type: functional; summary of the method: as §3
# NCI-H460 [1] = assay: Antitumor activity against human NCI-H460 cells at 100 uM relative to control; type: functional
# Summary of the method: (§4)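 NCI three-cell-line one-dose primary anticancer prescreen at 100 µM. Growth is expressed as % of untreated control cells, with the control taken as 100%.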
# MCF7 [2] = assay: Antitumor activity against human MCF7 cells at 100 uM relative to control; type: functional; summary of the method: as §4
# SF-268 [3] = assay: Antitumor activity against human SF268 cells at 100 uM relative to control; type: functional; summary of the method: as §4
# Malme-3M = assay: Antitumor activity against human MALME-3M cells; type: functional; summary of the method: as §3
# A498 = assay: Antitumor activity against human A498 cells; type: functional; summary of the method: as §3
# RXF 393 = assay: Antitumor activity against human RXF393 cells; type: functional; summary of the method: as §3
# SN12C = assay: Antitumor activity against human SN12C cells; type: functional; summary of the method: as §3
# [4] = Antitumor activity against human NCI/ADR RES cells; type: functional; summary of the method: as §3
# NCI [5] = assay: Antitumor activity against human NCI colon cancer cell line panel; type: functional, cell-based; summary of the method: as §1
# NCI [6] = assay: Antitumor activity against NCI human melanoma cell line panel; type: functional, cell-based; summary of the method: as §1
# NCI [7] = assay: Antitumor activity against human NCI prostate cancer cell line panel; type: functional, cell-based; summary of the method: as §1
# SR = assay: Antitumor activity against human SR cells; type: functional; summary of the method: as §2
# NCI-H460 [8] = assay: Antitumor activity against human NCI-H460 cells at 50 uM relative to control; type: functional
# Summary of the method: (§5)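 Tested in the NCI three-cell-line one-dose primary anticancer prescreen. The read-out is growth as % of untreated control cells (100%) at 50 μM.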
# MCF7 [9] = assay: Antitumor activity against human MCF7 cells at 50 uM relative to control; type: functional; summary of the method: as §5
# SF-268 [10] = assay: Antitumor activity against human SF268 cells at 50 uM relative to control; type: functional; summary of the method: as §5
# [11] = read-out: Log LC50 (the source's name) (converted)
# [12] = read-out: LC50 (the source's name)
smiles,measurement,setting,value
CN(/N=N/c1nc(OCc2ccccc2)c2nc[nH]c2n1)C(=O)N(C)/N=N/c1nc(OCc2ccccc2)c2nc[nH]c2n1,CC50,A549,> 100 µM
same,TGI,A549,> 100 µM
same,GI50,HOP-62,95.5 µM
same,LC50,HOP-62,> 100 µM
same,TGI,HOP-62,> 100 µM
same,GI50,HCT-116,35.5 µM
same,CC50,HCT-116,> 100 µM
same,TGI,HCT-116,> 100 µM
same,GI50,SW-620,72.4 µM
same,CC50,SW-620,> 100 µM
same,TGI,SW-620,> 100 µM
same,GI50,SF-295,32.4 µM
same,CC50,SF-295,> 100 µM
same,TGI,SF-295,> 100 µM
same,GI50,M14,70.8 µM
same,CC50,M14,> 100 µM
same,TGI,M14,> 100 µM
same,GI50,IGROV-1,34.7 µM
same,CC50,IGROV-1,> 100 µM
same,TGI,IGROV-1,> 100 µM
same,GI50,OVCAR-4,> 100 µM
same,CC50,OVCAR-4,> 100 µM
same,TGI,OVCAR-4,> 100 µM
same,GI50,UO-31,36.3 µM
same,CC50,UO-31,> 100 µM
same,TGI,UO-31,> 100 µM
same,GI50,PC-3,40.7 µM
same,CC50,PC-3,> 100 µM
same,TGI,PC-3,> 100 µM
same,pKP,Hs-578T,>4
same,GI50,Hs-578T,25.1 µM
same,CC50,Hs-578T,> 100 µM
same,TGI,Hs-578T,85.1 µM
same,GI50,BT-549,36.3 µM
same,CC50,BT-549,> 100 µM
same,TGI,BT-549,> 100 µM
same,GI50,CCRF-CEM,50.1 µM
same,CC50,CCRF-CEM; [11],> 100 µM
same,TGI,CCRF-CEM; read-out: Log TGI (converted),> 100 µM
same,GI50,MOLT-4,53.7 µM
same,CC50,MOLT-4; [11],> 100 µM
same,TGI,MOLT-4; read-out: Log TGI (converted),> 100 µM
same,GI50,NCI-H226,38.9 µM
same,CC50,NCI-H226; [11],> 100 µM
same,TGI,NCI-H226; read-out: Log TGI (converted),> 100 µM
same,GI50,NCI-H522,39.8 µM
same,CC50,NCI-H522; [11],> 100 µM
same,TGI,NCI-H522; read-out: Log TGI (converted),> 100 µM
same,GI50,HCC 2998,19.5 µM
same,CC50,HCC 2998; [11],> 100 µM
same,TGI,HCC 2998; read-out: Log TGI (converted),81.3 µM
same,GI50,HT-29,60.3 µM
same,CC50,HT-29; [11],> 100 µM
same,TGI,HT-29; read-out: Log TGI (converted),> 100 µM
same,GI50,ACHN,31.6 µM
same,CC50,ACHN; [11],> 100 µM
same,TGI,ACHN; read-out: Log TGI (converted),> 100 µM
same,Activity,NCI-H460 [1],58%
same,Activity,MCF7 [2],74%
same,Activity,SF-268 [3],46%
same,GI50,Malme-3M,40.7 µM
same,CC50,Malme-3M; [11],> 100 µM
same,TGI,Malme-3M; read-out: Log TGI (converted),> 100 µM
same,GI50,A498,19.5 µM
same,CC50,A498; [11],> 100 µM
same,TGI,A498; read-out: Log TGI (converted),53.7 µM
same,GI50,RXF 393,79.4 µM
same,CC50,RXF 393; [11],> 100 µM
same,TGI,RXF 393; read-out: Log TGI (converted),> 100 µM
same,GI50,SN12C,56.2 µM
same,CC50,SN12C; [11],> 100 µM
same,TGI,SN12C; read-out: Log TGI (converted),> 100 µM
same,GI50,[4],46.8 µM
same,CC50,[4]; [11],> 100 µM
same,TGI,[4]; read-out: Log TGI (converted),> 100 µM
same,IC50,NCI [5],45 µM
same,TGI,NCI [5],> 100 µM
same,IC50,NCI [6],47 µM
same,TGI,NCI [6],93 µM
same,IC50,NCI [7],40 µM
same,TGI,NCI [7],> 100 µM
CN(/N=N/c1nc(OCc2ccccc2)c2nc[nH]c2n1)C(=O)Oc1ccc([N+](=O)[O-])cc1,GI50,SR,26.3 µM
same,CC50,SR; [11],> 50.1 µM
same,TGI,SR; read-out: Log TGI (converted),> 50.1 µM
same,GI50,A549,12 µM
same,CC50,A549,50.1 µM
same,TGI,A549,31.6 µM
same,GI50,HOP-62,28.8 µM
same,LC50,HOP-62,> 50.1 µM
same,TGI,HOP-62,> 50.1 µM
same,GI50,HCT-116,8.71 µM
same,CC50,HCT-116,29.5 µM
same,TGI,HCT-116,15.8 µM
same,GI50,SW-620,9.12 µM
same,CC50,SW-620,> 50.1 µM
same,TGI,SW-620,26.3 µM
same,GI50,SF-295,11.2 µM
same,CC50,SF-295,> 50.1 µM
same,TGI,SF-295,33.9 µM
same,GI50,M14,8.91 µM
same,CC50,M14,38 µM
same,TGI,M14,18.2 µM
same,GI50,IGROV-1,12.3 µM
same,CC50,IGROV-1,> 50.1 µM
same,TGI,IGROV-1,30.9 µM
same,GI50,OVCAR-4,22.9 µM
same,CC50,OVCAR-4,> 50.1 µM
same,TGI,OVCAR-4,> 50.1 µM
same,GI50,UO-31,6.61 µM
same,CC50,UO-31,29.5 µM
same,TGI,UO-31,13.8 µM
same,GI50,PC-3,10.7 µM
same,CC50,PC-3,> 50.1 µM
same,TGI,PC-3,26.9 µM
same,GI50,Hs-578T,8.71 µM
same,CC50,Hs-578T,> 50.1 µM
same,TGI,Hs-578T,29.5 µM
same,GI50,BT-549,7.41 µM
same,CC50,BT-549,> 50.1 µM
same,TGI,BT-549,20.4 µM
same,Activity,NCI-H460 [8],0%
same,Activity,MCF7 [9],1%
same,Activity,SF-268 [10],4%
same,IC50,NCI [5],9 µM
same,TGI,NCI [5],21 µM
same,CC50,NCI [5]; [12],43 µM
same,IC50,NCI [6],8 µM
same,TGI,NCI [6],23 µM
same,CC50,NCI [6]; [12],40 µM
same,IC50,NCI [7],10 µM
same,TGI,NCI [7],23 µM
same,CC50,NCI [7]; [12],46 µM
